According to ChEMBL document CHEMBL1144601, “Synthesis and antiproliferative properties of N3/8-disubstituted 3,8-diazabicyclo[3.2.1]octane analogues of 3,8-bis[2-(3,4,5-trimethoxyphenyl)pyridin-4-yl]methyl-piperazine” (Eur J Med Chem, 2007):
The source made the active and inactive calls. The calls are words filed in the database; no cut-off is given here.

Tests used:
CCRF-CEM = experiment: Antiproliferative activity against human CCRF-CEM cells by MTT assay; type: functional, cell-based
Outline: (§1)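 Exponentially growing cells resuspended in growth medium with serial drug dilutions; viability read by MTT after 96 h at 37 °C, with untreated controls allowed at least three rounds of multiplication. IC50 is the concentration cutting proliferation by 50%, mean ± SD of three independent determinations. Haematological lines were grown in RPMI-1640 with 10% FCS and antibiotics. Solid-tumour lines were grown in their own media with 10% FCS.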

WIL2-NS = experiment: Antiproliferative activity against human WIL-2NS cells by MTT assay; type: functional, cell-based; outline: as §1
SK-MES-1 = experiment: Antiproliferative activity against human SKMES1 cells by MTT assay; type: functional, cell-based; outline: as §1
MT4 = experiment: Antiproliferative activity against human MT4 cells by MTT assay; type: functional, cell-based; outline: as §1
[1] = Antiproliferative activity against human CRL7065 cells by MTT assay; type: functional, cell-based; details: CRL-7065; outline: as §1
MCF7 [2] = experiment: Induction of apoptosis in human MCF7 cells up to 50 uM after 24 hrs by propidium iodide satining assay; type: functional, cell-based
Outline: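 MCF-7 cells treated at 10–50 µM for 24 h were washed in PBS. They were resuspended in 0.1% sodium citrate, 0.1% Triton X-100 and 50 µg/mL propidium iodide, then kept 30 min at 4 °C in the dark. Nuclei were read by flow cytometry on a log scale with debris gated out. The % hypodiploid nuclei is from three experiments in triplicate.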

MCF7 [3] = experiment: Cell cycle arrest in MCF7 cells by accumulation at S phase at 10 uM after 24 hrs; type: functional, Homo sapiens
Outline: (§2)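 MCF-7 cells grown in DMEM with 2 mM L-glutamine and 10% heat-inactivated FBS, seeded at 5×10^5 cells/well. After 24 h they were exposed to compound at 10 µM for 24 h. Cells plus supernatant were collected, stained with Nicoletti reagent and DNA content read by flow cytometry (FL2, linear amplification). Phase distribution was modelled from the histograms.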

MCF7 [4] = experiment: Cell cycle arrest in MCF7 cells by accumulation at G2/M phase at 10 uM after 24 hrs; type: functional, Homo sapiens; outline: as §2
DU-145 = experiment: Antiproliferative activity against human DU145 cells by MTT assay; type: functional, cell-based; outline: as §1
MCF7 [5] = experiment: Increase in p21/WAF1 expression level in MCF7 cells at 10 uM after 24 hrs; type: functional, cell-based; details: Homo sapiens, TDE = time-dependent effect
Outline: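 MCF-7 cells plated at 5×10^5 per 6-cm plate the day before were treated at 10 µM for various times. Lysates were made by freeze-thaw in Tris-HCl buffer with protease and phosphatase inhibitors. 30 µg protein was run on 10% SDS-PAGE and transferred to nitrocellulose. Blots were probed overnight at 4 °C with anti-p21 monoclonal (1:200), then a secondary antibody, and detected by ECL; three experiments.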

CCRF-SB = experiment: Antiproliferative activity against human CCRF-SB cells by MTT assay; type: functional, cell-based; outline: as §1
SK-MEL-28 = experiment: Antiproliferative activity against human SK-MEL-28 cells by MTT assay; type: functional, cell-based; outline: as §1
HepG2 = experiment: Antiproliferative activity against human HepG2 cells by MTT assay; type: functional, cell-based; outline: as §1
MCF7 [6] = experiment: Antiproliferative activity against human MCF7 cells by MTT assay; type: functional, cell-based; outline: as §1
MCF7 [7] = experiment: Cell cycle arrest in MCF7 cells by accumulation at GO/G1 phase at 10 uM after 24hrs; type: functional, Homo sapiens; outline: as §2

| SMILES | IC50 (CCRF-CEM) [µM] | IC50 (WIL2-NS) [µM] | IC50 (SK-MES-1) [µM] | IC50 (MT4) [µM] | IC50 [1] [µM] | Activity (MCF7 [2]) | Activity (MCF7 [3]) [%] | Activity (MCF7 [4]) [%] | IC50 (DU-145) [µM] | Activity (MCF7 [5]) | IC50 (CCRF-SB) [µM] | IC50 (SK-MEL-28) [µM] | IC50 (HepG2) [µM] | IC50 (MCF7 [6]) [µM] | Activity (MCF7 [7]) [%] |
| --- | --- | --- | --- | --- | --- | --- | --- | --- | --- | --- | --- | --- | --- | --- | --- |
| COc1cc(-c2cc(CN3CC4CCC(C3)N4Cc3ccnc(-c4cc(OC)c(OC)c(OC)c4)c3)ccn2)cc(OC)c1OC | 2 | 3 | 10 | 2 | > 100 | inactive | 4.6 | 7.5 | 14 | tde | 3 | 4 | 8 | 5 | 87 |
| Sc1ncnc2nc[nH]c12 [MERCAPTOPURINE ANHYDROUS] | 1 | 3 | 58 | 0.1 | > 100 |  |  |  | 2 |  | 1 | 15 | 8 | 3 |  |
| COc1ccc(-c2cc(CN3CC4CCC(C3)N4Cc3ccnc(-c4ccc(OC)cc4)c3)ccn2)cc1 | 3 | 6 | 3 | 4 | > 100 |  |  |  | 2 |  | 5 | 2 | 3 | 6 |  |
| c1ccc(-c2cccc(CN3CC4CCC(C3)N4Cc3cccc(-c4ccccc4)c3)c2)cc1 | 12 | 12 | 10 |  | 41 |  |  |  | 14 |  | 10 | 15 | 38 | 25 |  |
| c1ccc(CN2CC3CCC(C2)N3Cc2ccccc2)cc1 | 46 | 60 | > 100 | > 100 | > 100 |  |  |  | > 100 |  | 81 | > 100 | > 100 | > 100 |  |
| Cc1cccc(-c2cc(CN3CC4CCC(C3)N4Cc3ccnc(-c4cccc(C)c4)c3)ccn2)c1 | 18 | 25 | 18 | > 100 | > 100 |  |  |  | 34 |  | 18 | 15 | 41 | 24 |  |
| O=C1C2CCC(N2)C(=O)N1Cc1ccccc1 | 85 | > 100 | 81 | > 100 | > 100 |  |  |  | 87 |  | 88 | 96 | 92 | 86 |  |
| CC(=O)Nc1cccc(-c2cc(CN3CC4CCC(C3)N4Cc3ccnc(-c4cccc(NC(C)=O)c4)c3)ccn2)c1 | 16 | 25 | 33 | > 100 | > 100 |  |  |  | 24 |  | 17 | 34 | 43 | 23 |  |
| c1ccc(-c2cc(CN3CC4CCC(C3)N4Cc3ccnc(-c4ccccc4)c3)ccn2)cc1 | 8 | 15 | 11 | 19 | > 100 |  |  |  | 8 |  | 11 | 8 | 11 | 9 |  |
| Cc1ccc(-c2cc(CN3CC4CCC(C3)N4Cc3ccnc(-c4ccc(C)cc4)c3)ccn2)cc1 | 8 | 26 | 8 |  | > 100 |  |  |  | 7 |  | 12 | 7 | 7 | 7 |  |
| Oc1ccc(-c2cc(CN3CC4CCC(C3)N4Cc3ccnc(-c4ccc(O)cc4)c3)ccn2)cc1 | 15 | 18 | 23 |  | 80 |  |  |  | 15 |  | 12 | 19 | 13 | 25 |  |
